According to ChEMBL document CHEMBL4354813, “Design, Synthesis, and Pharmacological Evaluation of Potent Positive Allosteric Modulators of the Glucagon-like Peptide-1 Receptor (GLP-1R)” (J Med Chem, 2020):
One block for each compound: values may come before it. The source made the active and inactive calls. The calls are words filed in the database; no cut-off is given here.

Legend:
[1] = biological target: T1, Glucagon-like peptide 1 receptor (Mus musculus) (UniProt O35659); test: Positive allosteric modulator activity at mouse GLP-1R expressed in PSC-HEK293 cells in presence of EC20 level of GLP1(9-36)NH2 incubated for 30 mins by HTRF cAMP assay relative to control; type: functional, cell-based
T1 sequence (whole entry): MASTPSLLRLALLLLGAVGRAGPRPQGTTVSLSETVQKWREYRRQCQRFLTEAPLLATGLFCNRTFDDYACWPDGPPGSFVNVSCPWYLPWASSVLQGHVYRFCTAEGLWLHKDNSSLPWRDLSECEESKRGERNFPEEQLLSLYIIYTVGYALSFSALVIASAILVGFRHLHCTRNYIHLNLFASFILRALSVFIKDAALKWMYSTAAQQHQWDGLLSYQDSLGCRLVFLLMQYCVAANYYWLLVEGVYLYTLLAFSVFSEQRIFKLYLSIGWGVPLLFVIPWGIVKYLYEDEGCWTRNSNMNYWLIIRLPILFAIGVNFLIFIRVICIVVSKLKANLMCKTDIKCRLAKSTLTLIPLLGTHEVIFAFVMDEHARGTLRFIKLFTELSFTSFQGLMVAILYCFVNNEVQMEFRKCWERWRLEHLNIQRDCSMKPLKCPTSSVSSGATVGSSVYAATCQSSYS

[2] = biological target: T2, Glucagon-like peptide 1 receptor (Mus musculus, UniProt O35659); test: Positive allosteric modulator activity at mouse GLP-1R expressed in PSC-HEK293 cells in presence of EC20 level of GLP1(9-36)NH2 incubated for 30 mins by HTRF cAMP assay; type: functional, cell-based
T2 sequence (O35659 whole entry): T1 sequence (whole entry)

[3] = biological target: T3, Glucagon-like peptide 1 receptor (Homo sapiens, UniProt P43220); test: Positive allosteric modulator activity at human GLP-1R expressed in PSC-HEK293 cells in presence of EC20 level of GLP1(9-36)NH2 incubated for 30 mins by HTRF cAMP assay relative to control; type: functional, cell-based
T3 sequence (P43220 whole entry): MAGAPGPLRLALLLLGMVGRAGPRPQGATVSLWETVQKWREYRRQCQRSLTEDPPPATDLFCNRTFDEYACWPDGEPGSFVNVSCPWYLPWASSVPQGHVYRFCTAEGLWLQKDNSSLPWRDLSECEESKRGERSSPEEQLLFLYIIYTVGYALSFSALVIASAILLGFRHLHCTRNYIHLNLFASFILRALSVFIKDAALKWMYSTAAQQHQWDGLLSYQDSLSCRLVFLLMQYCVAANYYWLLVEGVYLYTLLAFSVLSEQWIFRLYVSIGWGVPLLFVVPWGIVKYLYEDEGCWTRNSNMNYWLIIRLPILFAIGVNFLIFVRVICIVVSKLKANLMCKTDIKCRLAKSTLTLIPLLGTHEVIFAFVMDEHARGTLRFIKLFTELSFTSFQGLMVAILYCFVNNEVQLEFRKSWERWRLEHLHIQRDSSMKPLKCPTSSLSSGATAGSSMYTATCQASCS
How it was run: (§1)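 Thaw-and-use PSC-HEK293 cells stably expressing human GLP-1R, 2000 cells/well in HBSS/20 mM HEPES/0.1% BSA with 2 mM IBMX. Enhancer format: compound dose-response plus fixed EC20 GLP1(9-36)NH2. Shift format: GLP1(9-36)NH2 dose-response plus 10 or 3 μM compound. 30 min at room temperature. HTRF cAMP read after 1 h lysis (665/620 nm). EC50 from a 4-parameter logistic fit.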

[4] = tested on: Mus musculus; test: Suppression of blood glucose concentration in ob/ob C57Bl/6J mouse model of T2DM at 4.5 mg/kg, ip in absence of 60 mg/kg, po OATP/MRP2 inhibitor rifampicin by oral glucose-tolerance test; type: functional, organism-based
How it was run: (§2)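 Male ob/ob mice aged 10–11 weeks, n=7, randomised on blood glucose and fasted overnight. Rifampicin 60 mg/kg p.o. 2.5 h before the oGTT, compound 30 mg/kg p.o. 1 h before, GLP1(9-36)NH2 i.p. 15 min before, each given as indicated. Glucose 2 g/kg orally. Tail-vein glucose by glucometer at 0, 15, 30, 60 and 90 min.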

[5] = tested on: Mus musculus; test: Suppression of blood glucose concentration in ob/ob C57Bl/6J mouse model of T2DM at 4.5 mg/kg, ip and treated with 60 mg/kg, po OATP/MRP2 inhibitor rifampicin 2.5 hrs prior to oral glucose-tolerance test; type: functional, organism-based; how it was run: as §2
[6] = biological target: T1, Glucagon-like peptide 1 receptor (Mus musculus); test: Positive allosteric modulator activity at GLP-1R in mouse MIN6-c4 cells assessed as effect on glucose-mediated increase in intracellular Ca2+ level by FLIPR assay relative to control; type: functional, cell-based
[7] = biological target: Sodium channel protein type 5 subunit alpha (Homo sapiens, UniProt Q14524); test: Effect on Nav1.5 (unknown origin)
Sequence of Sodium channel protein type 5 subunit alpha (Q14524 whole entry): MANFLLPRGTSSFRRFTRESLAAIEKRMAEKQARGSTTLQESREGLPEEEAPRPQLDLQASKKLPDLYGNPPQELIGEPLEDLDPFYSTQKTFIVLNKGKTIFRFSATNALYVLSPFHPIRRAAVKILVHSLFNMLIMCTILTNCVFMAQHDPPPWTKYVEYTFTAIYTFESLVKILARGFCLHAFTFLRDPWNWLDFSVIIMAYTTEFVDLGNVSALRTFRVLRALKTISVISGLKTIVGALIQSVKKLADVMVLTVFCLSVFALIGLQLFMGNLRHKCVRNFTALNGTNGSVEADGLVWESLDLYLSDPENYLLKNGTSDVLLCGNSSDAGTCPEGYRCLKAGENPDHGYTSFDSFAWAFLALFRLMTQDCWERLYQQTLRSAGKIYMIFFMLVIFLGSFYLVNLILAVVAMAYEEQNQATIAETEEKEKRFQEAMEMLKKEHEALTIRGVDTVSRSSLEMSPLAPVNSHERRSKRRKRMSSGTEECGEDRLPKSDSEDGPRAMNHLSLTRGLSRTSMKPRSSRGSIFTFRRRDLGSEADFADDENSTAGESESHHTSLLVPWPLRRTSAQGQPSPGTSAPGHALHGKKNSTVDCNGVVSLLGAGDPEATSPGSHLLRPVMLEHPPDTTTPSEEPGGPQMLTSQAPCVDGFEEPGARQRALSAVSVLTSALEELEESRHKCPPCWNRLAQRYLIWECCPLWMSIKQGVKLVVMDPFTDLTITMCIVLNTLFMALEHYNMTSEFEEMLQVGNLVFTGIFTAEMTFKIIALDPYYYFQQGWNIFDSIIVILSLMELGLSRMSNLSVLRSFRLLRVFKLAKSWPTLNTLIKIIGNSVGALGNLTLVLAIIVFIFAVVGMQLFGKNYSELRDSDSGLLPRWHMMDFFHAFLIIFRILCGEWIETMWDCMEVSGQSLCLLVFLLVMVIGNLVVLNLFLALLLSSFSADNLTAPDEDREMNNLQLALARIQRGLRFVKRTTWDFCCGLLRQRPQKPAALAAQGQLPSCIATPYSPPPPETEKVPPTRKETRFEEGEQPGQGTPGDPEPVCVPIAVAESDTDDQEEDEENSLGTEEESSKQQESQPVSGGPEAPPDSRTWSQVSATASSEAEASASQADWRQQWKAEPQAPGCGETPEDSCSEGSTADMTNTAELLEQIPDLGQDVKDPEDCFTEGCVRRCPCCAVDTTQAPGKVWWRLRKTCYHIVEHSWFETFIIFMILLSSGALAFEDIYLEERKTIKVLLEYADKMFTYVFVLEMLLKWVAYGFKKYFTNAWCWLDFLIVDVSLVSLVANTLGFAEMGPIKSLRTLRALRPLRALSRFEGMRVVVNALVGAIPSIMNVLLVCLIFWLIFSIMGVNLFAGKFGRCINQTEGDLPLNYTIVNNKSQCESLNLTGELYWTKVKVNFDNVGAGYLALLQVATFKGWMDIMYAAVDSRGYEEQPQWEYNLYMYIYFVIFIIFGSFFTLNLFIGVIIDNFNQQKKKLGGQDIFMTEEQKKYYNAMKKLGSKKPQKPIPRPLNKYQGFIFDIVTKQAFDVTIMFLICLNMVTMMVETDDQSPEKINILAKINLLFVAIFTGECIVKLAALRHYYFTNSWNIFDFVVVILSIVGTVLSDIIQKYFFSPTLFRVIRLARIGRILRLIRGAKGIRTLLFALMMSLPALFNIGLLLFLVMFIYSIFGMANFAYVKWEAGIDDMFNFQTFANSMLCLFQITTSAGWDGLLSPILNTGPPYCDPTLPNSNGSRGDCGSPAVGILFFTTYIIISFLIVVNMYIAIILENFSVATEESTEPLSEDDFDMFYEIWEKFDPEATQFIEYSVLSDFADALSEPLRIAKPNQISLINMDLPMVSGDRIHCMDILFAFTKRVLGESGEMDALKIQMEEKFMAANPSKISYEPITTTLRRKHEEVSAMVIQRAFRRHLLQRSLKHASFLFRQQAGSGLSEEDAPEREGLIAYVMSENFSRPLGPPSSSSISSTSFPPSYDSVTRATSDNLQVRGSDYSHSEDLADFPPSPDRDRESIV

[8] = biological target: T3, Glucagon-like peptide 1 receptor; test: Positive allosteric modulator activity at GLP-1R in human 1.1B4 cells in presence of EC20 level of GLP1(9-36)NH2 incubated for 30 mins by HTRF cAMP assay; type: functional, cell-based
How it was run: (§3)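 Human pancreatic β-cell line 1.1B4, 20,000 cells/well cultured overnight, washed twice; compound concentration-response with fixed 10 nM GLP1(9-36)NH2, 30 min. cAMP by HTRF 665/620 ratio, normalised to buffer (1x HBSS, 0.1% BSA, 1 mM IBMX; 0%) and GLP-1(7-36)NH2 (100%); 4-parameter logistic fit.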

[9] = biological target: Sodium channel protein type 2 subunit alpha (Homo sapiens) (UniProt Q99250); test: Effect on Nav1.2 (unknown origin)
Sequence of Sodium channel protein type 2 subunit alpha (Homo sapiens) (Q99250 whole entry, looked up): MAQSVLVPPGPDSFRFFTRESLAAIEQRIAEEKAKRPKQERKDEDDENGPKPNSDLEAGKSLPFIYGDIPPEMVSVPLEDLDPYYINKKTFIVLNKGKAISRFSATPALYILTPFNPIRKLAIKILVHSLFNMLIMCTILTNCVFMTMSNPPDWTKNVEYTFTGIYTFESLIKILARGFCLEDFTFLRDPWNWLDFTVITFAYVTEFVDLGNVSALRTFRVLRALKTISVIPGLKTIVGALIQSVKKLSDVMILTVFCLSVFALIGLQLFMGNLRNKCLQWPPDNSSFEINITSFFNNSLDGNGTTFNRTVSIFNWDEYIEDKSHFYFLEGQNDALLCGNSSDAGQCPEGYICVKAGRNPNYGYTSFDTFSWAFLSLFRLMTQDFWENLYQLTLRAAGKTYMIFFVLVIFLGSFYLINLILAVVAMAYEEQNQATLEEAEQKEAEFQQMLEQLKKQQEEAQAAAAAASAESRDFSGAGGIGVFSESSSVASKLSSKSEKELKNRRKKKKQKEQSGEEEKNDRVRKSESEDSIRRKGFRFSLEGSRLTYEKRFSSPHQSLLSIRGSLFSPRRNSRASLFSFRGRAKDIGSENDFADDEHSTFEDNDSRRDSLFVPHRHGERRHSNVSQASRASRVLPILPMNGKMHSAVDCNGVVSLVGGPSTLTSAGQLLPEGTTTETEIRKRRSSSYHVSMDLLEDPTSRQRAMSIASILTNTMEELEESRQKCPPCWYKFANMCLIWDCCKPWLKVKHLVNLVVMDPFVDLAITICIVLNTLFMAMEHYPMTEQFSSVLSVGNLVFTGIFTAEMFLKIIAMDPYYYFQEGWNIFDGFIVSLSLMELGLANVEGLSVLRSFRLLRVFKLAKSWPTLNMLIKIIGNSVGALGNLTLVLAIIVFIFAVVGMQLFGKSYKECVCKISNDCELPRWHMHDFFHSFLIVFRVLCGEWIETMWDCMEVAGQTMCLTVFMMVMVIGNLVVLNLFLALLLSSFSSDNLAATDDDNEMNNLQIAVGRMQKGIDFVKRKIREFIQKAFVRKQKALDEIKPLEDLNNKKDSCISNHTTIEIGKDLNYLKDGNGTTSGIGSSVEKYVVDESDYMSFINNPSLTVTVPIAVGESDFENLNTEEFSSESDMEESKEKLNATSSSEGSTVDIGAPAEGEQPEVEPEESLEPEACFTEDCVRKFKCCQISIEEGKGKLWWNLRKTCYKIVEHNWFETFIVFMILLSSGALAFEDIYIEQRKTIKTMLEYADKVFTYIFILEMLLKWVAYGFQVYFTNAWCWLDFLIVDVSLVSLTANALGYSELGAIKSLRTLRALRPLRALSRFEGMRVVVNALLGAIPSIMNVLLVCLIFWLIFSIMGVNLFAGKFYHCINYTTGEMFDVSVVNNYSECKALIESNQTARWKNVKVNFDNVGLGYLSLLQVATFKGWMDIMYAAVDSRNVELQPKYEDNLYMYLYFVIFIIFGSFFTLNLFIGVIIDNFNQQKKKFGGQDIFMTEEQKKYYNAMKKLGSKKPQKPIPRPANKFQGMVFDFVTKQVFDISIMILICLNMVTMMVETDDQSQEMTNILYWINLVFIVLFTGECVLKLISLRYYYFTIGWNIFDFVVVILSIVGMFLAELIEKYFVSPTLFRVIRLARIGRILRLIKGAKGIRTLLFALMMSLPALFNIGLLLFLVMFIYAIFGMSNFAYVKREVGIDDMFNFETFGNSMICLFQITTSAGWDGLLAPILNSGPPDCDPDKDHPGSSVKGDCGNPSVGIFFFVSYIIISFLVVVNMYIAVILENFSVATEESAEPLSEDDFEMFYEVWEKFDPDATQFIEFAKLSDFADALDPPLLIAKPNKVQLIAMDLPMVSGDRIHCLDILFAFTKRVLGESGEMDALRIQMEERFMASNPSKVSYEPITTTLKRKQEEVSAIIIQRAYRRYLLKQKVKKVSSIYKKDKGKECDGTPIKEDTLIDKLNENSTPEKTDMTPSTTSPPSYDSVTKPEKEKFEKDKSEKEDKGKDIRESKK

[10] = biological target: T3, Glucagon-like peptide 1 receptor; test: Positive allosteric modulator activity at GLP-1R in human 1.1B4 cells in presence of EC20 level of GLP1(9-36)NH2 incubated for 30 mins by HTRF cAMP assay relative to control; type: functional, cell-based; how it was run: as §3
[11] = biological target: T3, Glucagon-like peptide 1 receptor; test: Displacement of radioactive labeled GLP-1(7-36)NH2 from human GLP-1R by radioactive ligand binding assay
[12] = biological target: T3, Glucagon-like peptide 1 receptor; test: Positive allosteric modulator activity at human GLP-1R expressed in PSC-HEK293 cells assessed as potentiation of GLP1(9-36)NH2-induced cAMP accumulation by measuring shift in EC50 of endogenous GLP1(9-36)NH2 at 10 uM incubated for 30 mins by HTRF cAMP assay relative to control; type: functional, cell-based
How it was run: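 Thawed frozen PSC-HEK293 cells stably expressing human GLP-1R, 2000 cells/well in HBSS/20 mM HEPES/0.1% BSA with 2 mM IBMX. Shift format: GLP1(9-36)NH2 dose-response with compound fixed at 10 or 3 µM; 30 min room temperature; cAMP by HTRF (665/620 nm ratio) after 1 h with lysis reagents; 4-parameter logistic fit; EC50 shift factor derived.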

[13] = Agonist activity at KATP channel (unknown origin); set-up: species or system Homo sapiens
[14] = biological target: T3, Glucagon-like peptide 1 receptor; test: Positive allosteric modulator activity at human GLP-1R expressed in PSC-HEK293 cells in presence of EC20 level of GLP1(9-36)NH2 incubated for 30 mins by HTRF cAMP assay; type: functional, cell-based
How it was run: as §1, with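 “temperature.” for “temperature. HTRF cAMP read after 1 h lysis (665/620 nm).”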

[15] = Stability in GSH assay; type: physicochemical
[16] = biological target: T1, Glucagon-like peptide 1 receptor (Mus musculus); test: Inhibition of 15 mM glucose-mediated increase in intracellular Ca2+ level in mouse MIN6-c4 cells at 30 uM by FLIPR assay relative to control; type: functional, cell-based
[17] = Tmax in mouse at 10 mg/kg, po; conditions: in vivo
[18] = Cmax in mouse at 10 mg/kg, po; conditions: in vivo

Emax [1]: 100%
EC50 [2]: 0.3 µM
Emax [3]: 91%
Structure (SMILES): Cc1cc(-n2nc3c(c2-n2ccn(-c4ccc5c(cnn5C)c4F)c2=O)[C@H](C)N(C(=O)c2cc4cc([C@H]5CCOC(C)(C)C5)ccc4n2[C@@]2(c4noc(=O)[nH]4)C[C@@H]2C)CC3)cc(C)c1F [ORFORGLIPRON]

fold change (FC) [6]: inactive
EC50 [8]: Not Active
Activity [9]: Active
Emax [10]: inactive
inhibition [11]: inactive
Ratio EC50 [12]: 3800
EC50 [13]: 2.67 µM
Emax [3]: 99%
EC50 [14]: 0.005 µM
Stability [15]: Stable
Structure (SMILES): CC(C)(C)OC(=O)n1c2c(c3ccccc31)C[C@H]1C(=O)NC[C@@H]2N1C(=O)CC1CCC(F)(F)CC1
Activity [7]: Active

inhibition [16]: Active
Structure (SMILES): CC1=Nc2ccc(Cl)cc2S(=O)(=O)N1

The remaining lines, values behind:

Structure (SMILES): CC[C@H](C)[C@H](NC(=O)[C@H](Cc1ccccc1)NC(=O)[C@H](CCC(=O)O)NC(=O)[C@H](CCCCN)NC(=O)[C@H](C)NC(=O)[C@H](C)NC(=O)[C@H](CCC(N)=O)NC(=O)CNC(=O)[C@H](CCC(=O)O)NC(=O)[C@H](CC(C)C)NC(=O)[C@H](Cc1ccc(O)cc1)NC(=O)[C@H](CO)NC(=O)[C@H](CO)NC(=O)[C@@H](NC(=O)[C@H](CC(=O)O)NC(=O)[C@H](CO)NC(=O)[C@@H](NC(=O)[C@H](Cc1ccccc1)NC(=O)[C@@H](NC(=O)CNC(=O)[C@@H](N)CCC(=O)O)[C@@H](C)O)[C@@H](C)O)C(C)C)C(=O)N[C@@H](C)C(=O)N[C@@H](Cc1c[nH]c2ccccc12)C(=O)N[C@@H](CC(C)C)C(=O)N[C@H](C(=O)N[C@@H](CCCCN)C(=O)NCC(=O)N[C@@H](CCCNC(=N)N)C(N)=O)C(C)C
Activity [4]: inactive
Activity [5]: inactive

Structure (SMILES): CO[C@H]1/C=C/O[C@@]2(C)Oc3c(C)c(O)c4c(O)c(c(/C=N/N5CCN(C)CC5)c(O)c4c3C2=O)NC(=O)/C(C)=C\C=C\[C@H](C)[C@H](O)[C@@H](C)[C@@H](O)[C@@H](C)[C@H](OC(C)=O)[C@@H]1C [RIFAMPIN]
Tmax [17]: 1.5 h
Cmax [18]: 13 µM
